MsrA act: bovine MsrA enzyme activators, primary screen, biochemical, absorbance, HTS; Methionine sulfoxide reductase A (Bos taurus); purified bovine MsrA, absorbance read-out; activation, % at 10.6 µM; 0.3% of 360,000 active; AID 602163, 2012; in the data active = activation above about 7.5%
Glyco luc inh: increase of ERlucT glycosylation luciferase signal, primary screen, N-linked glycosylation inhibitor project, D54 ERlucT cells, luminescence, set 2. D54 ERlucT glycosylation luciferase reporter, 24 h; percent of 100 nM tunicamycin response. reporter increase, % at 12.5 µM. 0.23% of 360,000 active. AID 588692, 2011;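 active = mean luciferase reporter signal, scaled so untreated is 0 and the glycosylation-blocking control 100, at or above a set limit in every replicate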;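 note: luciferase carries N-glycosylation sites so blocking glycosylation raises the light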
aDG glyco up: activators of alpha-DG glycosylation, primary screen, uHTS, Pro5-aDG cells, AlphaScreen; alpha-DG glycosylation AlphaScreen (IIH6); 0% Pro5, 100% B10-LARGE cell signal; activation, % at 10 µM; 0.22% of 360,000 active; AID 624168, 2012;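 active = activation of at least 8% versus controls, or a plate z-score of at least 8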;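 note: Pro5 are CHO cells carrying HIG-tagged alpha-DG that lacks glycosylation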
UCH37 DUB inh: inhibitors of human UCH37 deubiquitinase, primary screen, biochemical, Ub-AMC cleavage, fluorescence; Ubiquitin carboxyl-terminal hydrolase isozyme L5 (Homo sapiens), Q9Y5K5; purified proteasome/UCH37; inhibition, % (no concentration beside the values); 0.33% of 330,000 active; AID 588478, 2011;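 active = mean inhibition over replicate wells above about 20%, limit read from the data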
Target sequence (Q9Y5K5 whole entry, looked up): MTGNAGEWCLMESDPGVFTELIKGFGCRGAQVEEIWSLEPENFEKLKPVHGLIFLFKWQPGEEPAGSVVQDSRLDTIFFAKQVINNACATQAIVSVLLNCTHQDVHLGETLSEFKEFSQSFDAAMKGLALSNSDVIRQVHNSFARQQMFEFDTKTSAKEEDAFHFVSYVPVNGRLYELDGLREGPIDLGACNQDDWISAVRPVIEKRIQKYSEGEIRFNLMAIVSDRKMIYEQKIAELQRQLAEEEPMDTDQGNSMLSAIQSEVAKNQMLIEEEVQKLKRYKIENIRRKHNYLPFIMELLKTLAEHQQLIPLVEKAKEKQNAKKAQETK
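assay system = human UCH37 enzyme supplied as purified proteasome complex | amount = proteasome at 0.15 nM in the dispensed enzyme solution | schedule = 30 min compound-proteasome preincubation then 25 min substrate reaction, room temperature | measured by = fluorescence, ex 355 nm, em 460 nm | benchmarks = no-proteasome wells (full inhibition) and compound-free wells (no inhibition)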
MsrA inhibitor: bovine MsrA enzyme inhibitors, primary screen, biochemical, absorbance, HTS | Methionine sulfoxide reductase A (Bos taurus) | purified bovine MsrA, absorbance read-out | inhibition, % at 15.5 µM | 0.75% of 360,000 active
Vif inh: HIV Vif self-association inhibitors, primary screen, imaging, HEK293T, single point; HEK293T cells, Vif self-association by quenched fluorescence, 24 h; inhibition, % at 7.49 µM; 0.35% of 340,000 active; AID 602346, 2012; in the data active = inhibition above about 50%, passing the limit was not always enough
MsrA inh confirm: bovine MsrA inhibitors, retest, confirmation, biochemical, absorbance, HTS. shares compounds with MsrA inhibitor. purified bovine MsrA, absorbance read-out. inhibition, % at 15.5 µM. 41% of 2,300 active. AID 651822, 2012;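 note: coupled to thioredoxin reductase with NADPH and selenocystamine and DMSO as substrate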
Large screens that a line does not name were inactive (follow-up assays come after a bar, where shown). This is a sample that favours compounds with a hit; in the whole collection about 1.9% have one here. Cut-off read from the data, not from the text of the source, unless noted: active = inhibition above about 4.5%; inactive = the rest.

COc1ccccc1Cc1c(-c2ccccc2)nc2c3ccccc3ccn12	none (no result: MsrA act, Glyco luc inh, aDG glyco up, UCH37 DUB inh, Vif inh)
CCOc1cc(C=NNc2nnc(C)n2N)ccc1OC(C)=O	none (no result: MsrA act, Glyco luc inh, aDG glyco up, MsrA inhibitor, Vif inh)
COc1ccc(-c2cc(NC=O)c3ncc(-c4cccc(C(=O)NCCN(C)C)c4)n3c2)cc1	MsrA inhibitor 11 (no result: UCH37 DUB inh) | MsrA inh confirm inactive
c1ccc(N2CCOCCOCCOCCOCC2)cc1	none
Cc1cc(C(=O)N2CCN(c3ccc([N+](=O)[O-])cc3)CC2)c(C)o1	none
COc1ccc(C(=O)N/C(=C\c2cn(C)c3ccccc23)C(=O)N2CCOCC2)cc1OC	MsrA inhibitor 4.8 | MsrA inh confirm inactive
Cn1cc(/C=C(\NC(=O)c2ccccc2Cl)C(=O)N2CCOCC2)c2ccccc21	MsrA inhibitor 6.3 | MsrA inh confirm inactive
S=c1[nH]nc(COc2ccccc2)n1N=Cc1cccc(Br)c1	none (no result: MsrA act, Glyco luc inh, aDG glyco up, MsrA inhibitor, Vif inh)
O=C(NCCCN1CCOCC1)c1cc2c(=O)[nH]c3ccccc3c2s1	MsrA inhibitor 5.3 | MsrA inh confirm inactive
Cc1ccc2cc(C=NNC(=O)c3ccccc3O)c(Cl)nc2c1	none (no result: MsrA act, Glyco luc inh, aDG glyco up, MsrA inhibitor, Vif inh)
O=C(NN=Cc1cccc(Cl)c1)c1n[nH]c2c1CCCC2	none (no result: MsrA act, Glyco luc inh, aDG glyco up, MsrA inhibitor, Vif inh)
CC(=NNc1ccc2nncn2n1)c1ccc(Br)s1	none (no result: MsrA act, Glyco luc inh, aDG glyco up, MsrA inhibitor, Vif inh)
Nc1c2c(nc3ccccc13)CCCC2	none
O=C(N/N=C/c1ccc([N+](=O)[O-])cc1)c1[nH]ncc1Br	MsrA inhibitor 4.9 (no result: UCH37 DUB inh) | MsrA inh confirm inactive
CCS(=O)(=O)Nc1ccc(C2=NN(C(=O)c3ccco3)C(c3ccco3)C2)cc1 (configuration not stated)	MsrA inhibitor 5.1 (no result: Vif inh) | MsrA inh confirm inactive
Cc1cc(-c2cc(C)c(N)cc2C)c(C)cc1N	none
O=C(NC(=S)NCCCN1CCOCC1)c1cccc2ccccc12	MsrA inhibitor 9.4 | MsrA inh confirm inactive
COc1ccc(CC(=O)NCc2ccc3c(c2)OCO3)cc1	none (no result: Vif inh)
Clc1cncc(Cl)c1N/N=C/c1ccncc1	MsrA inhibitor 4.9 (no result: UCH37 DUB inh) | MsrA inh confirm inactive
Cc1ccc(OCC(=O)NN=Cc2c(C)[nH]n(-c3ccccc3)c2=O)c([N+](=O)[O-])c1	none (no result: MsrA act, Glyco luc inh, aDG glyco up, MsrA inhibitor, Vif inh)
COc1ccccc1C(=O)N/C(=C\c1cn(C)c2ccccc12)C(=O)NCCCN1CCOCC1	MsrA inhibitor 5.3 | MsrA inh confirm inactive
O=C(Nc1nccs1)c1cnc2sccn2c1=O	MsrA inhibitor 5.8 (no result: UCH37 DUB inh) | MsrA inh confirm 5.7
NC(c1ccc(F)c(F)c1)c1nc(-c2ccc3ccccc3c2)cs1 (configuration not stated)	none (no result: UCH37 DUB inh)
O=C(Oc1ccccc1)n1c(=S)oc2ccccc21	none
Cc1ccc(CSc2nnc(SCC(=O)NN=Cc3ccccc3OCC(=O)O)s2)cc1	none (no result: MsrA act, Glyco luc inh, aDG glyco up, MsrA inhibitor, Vif inh)
O=C(N/N=C/c1ccc([N+](=O)[O-])cc1)c1ccc2nc[nH]c2c1	MsrA inhibitor 5.6 (no result: UCH37 DUB inh) | MsrA inh confirm 4.8
Cc1[nH]c2ccccc2c1C(=O)C(=O)NCCCn1ccnc1	MsrA inhibitor 4.9 | MsrA inh confirm inactive
CCS(=O)(=O)Nc1cccc(C2=NN(C(=O)c3ccco3)C(c3ccco3)C2)c1 (configuration not stated)	none
CCOC(=O)c1sc(NC(=O)C2=COCCO2)c(C#N)c1C	MsrA inhibitor 5.8 | MsrA inh confirm inactive
O=C(N/N=C/c1ccc([N+](=O)[O-])cc1)c1cc(C2CC2)[nH]n1	MsrA inhibitor 5.3 (no result: UCH37 DUB inh) | MsrA inh confirm 5.3
CC(=NNC(=O)c1ccc(N2CCCC2=O)cc1)c1ccncc1	none (no result: MsrA act, Glyco luc inh, aDG glyco up, MsrA inhibitor, Vif inh)
CC(=NNC(=O)c1cccnc1)c1ccc(C)c([N+](=O)[O-])c1	none (no result: MsrA act, Glyco luc inh, aDG glyco up, MsrA inhibitor, Vif inh)
